FGF22 binding: binders of recombinant human FGF22 by thermal shift | SYPRO orange fluorescence; percent of sucrose octasulfate shift, DMSO zero | activity (Tm shift, normalised), % at 9.99 µM | AID 651658 | actives 1.5% (n = 340,000);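 active = mean Tm shift, scaled 0 neutral to 100 positive control, at about 1.3% or above, every replicate too, limit read from the data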
Target sequence (Q9HCT0 whole entry, looked up): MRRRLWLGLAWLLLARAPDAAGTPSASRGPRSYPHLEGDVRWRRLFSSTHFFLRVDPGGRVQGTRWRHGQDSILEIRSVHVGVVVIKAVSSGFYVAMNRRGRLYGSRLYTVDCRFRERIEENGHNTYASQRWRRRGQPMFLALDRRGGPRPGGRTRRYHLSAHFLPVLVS
DENV2 CPE: DENV2-induced cell death inhibition | DENV2-infected cells, cytopathic effect rescue, plate reader | CPE inhibition, % at 9.99 µM | actives 1.7% (n = 350,000); in the data active = CPE inhibition above about 20%, passing the limit was not always enough; tested in BHK-21 cells;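 note: 0% = median of neutral control wells and 100% = median of positive control wells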
ARNT TACC3 PPI: ARNT/TACC3 interaction disruption; AlphaScreen His-ARNT PAS-B/GST-TACC3 binding, luminescence; TACC3 fragment carries E629A point mutation; actives 0.66% (n = 390,000); AID 623870; Q9Y6A5; inhibition, % at 9.99 µM;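 active = mean inhibition of replicates at least 50% and at least half of replicates each reaching 50%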;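 note: 0% = complete ARNT plus TACC3 wells and 100% = ARNT alone without TACC3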
SIRT5 inh: blocks human SIRT5 desuccinylation of peptide; actives 1.1% (n = 330,000); Purified SirT5, succinyl-peptide AMC, trypsin-coupled fluorescence; Q9NXA8; inhibition, % at 15 µM; in the data active = inhibition above about 15%
Target sequence (Q9NXA8 whole entry, looked up): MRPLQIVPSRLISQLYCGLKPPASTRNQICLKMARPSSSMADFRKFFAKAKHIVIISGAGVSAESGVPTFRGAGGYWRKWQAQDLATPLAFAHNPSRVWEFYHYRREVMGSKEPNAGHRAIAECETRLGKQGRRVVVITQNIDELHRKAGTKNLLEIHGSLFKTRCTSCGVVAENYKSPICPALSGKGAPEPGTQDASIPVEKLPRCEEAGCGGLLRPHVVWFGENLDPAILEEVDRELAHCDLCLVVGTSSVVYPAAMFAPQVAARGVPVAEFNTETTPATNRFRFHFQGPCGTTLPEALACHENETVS
FN deposition inh: fibronectin deposition inhibition | actives 0.086% (n = 350,000) | AH1F fibroblasts, Alexa488-fibronectin deposition fluorescence, overnight | inhibition, % at 12.6 µM;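 active = mean inhibition across replicates of 30% or more, regardless of how many single replicates reach that level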;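 note: positive control wells lacked labelled fibronectin entirely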
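Material: AH1F fibroblast monolayer depositing Alexa488-labelled fibronectin into matrix | Input: 10000 AH1F cells/well | Medium: DMEM plus 2% serum, read in PBS | Reagent: Alexa488-fibronectin, 24 nM final in well | Compound dosing: One dose per compound, pinned | Schedule: 1 h adhesion, overnight exposure | Measured by: Fluorescence at 485 nm excitation, 525 nm emission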
Xi reactivation: activators of X-chromosome reactivation in mouse fibroblasts | XiGFP mouse fibroblasts, % GFP-positive cells imaging, 3 d; cells co-treated with 5-aza-dC sensitizer; scaled so ellipticine positive control = 100% | activation, % at 7.58 µM | actives 0.055% (n = 360,000);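 active = mean normalized replicate activation at least 10% and every replicate at or above 10%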;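 note: 0% = median of on-plate neutral control wells and 100% = ellipticine 6 µM median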
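Assay system – SV40-immortalized XiGFP fibroblast cells, line 68-5-11 · Buffer or medium – DMEM supplemented with 5-aza-dC as sensitizing agent · Dosing – one concentration, pinned · Benchmarks – positive control ellipticine, 6 µM final · Times – 3 days compound exposure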
The depositor's hits bear a star; ? = inconclusive; nt = not tested or not shown. Compounds with a hit are over-represented: about 3.8% of the library has one in this group of screens.

SMILES | FGF22 binding | DENV2 CPE | ARNT TACC3 PPI | SIRT5 inh | FN deposition inh | Xi reactivation
CCN(CC)c1ccc(C=Nc2cccc(S(=O)(=O)N3CCOCC3)c2)c(O)c1 | 0.4 | 6.7 | 7.4 | 3.6 | -6.1 | 0.7
C[C@H]1CN([C@@H](C)CO)C(=O)c2cc(NS(=O)(=O)c3ccc(Cl)cc3)ccc2O[C@H]1CN(C)S(=O)(=O)c1cccs1 | -0.6 | 21.9* | -5.9 | 0.5 | nt | -0.1
COc1ccc2oc(=N)c(C(=O)NCc3ccccc3)cc2c1 | -0.1 | 3.5 | 1.3 | 20.0* | -1.1 | 0.0
O=C(CCN1CCOCC1)NNC(=S)NC(=O)c1ccc(Br)cc1 | -0.1 | -2.7 | 34.8 | -2.0 | 0.4 | 0.2
COc1ccc(C(=O)N/N=C/c2sc3ccccc3c2O)cc1 | nt | nt | 78.4* | nt | nt | nt
CC[n+]1c(C=C2C=C(C)OC(C)=C2)sc2ccccc21 | 0.1 | nt | -4.0 | 19.3* | -45.0 | 56.6*
C[C@@H]1CN([C@@H](C)CO)C(=O)c2cc(NC(=O)c3ccccc3)ccc2O[C@@H](C)CCCCO[C@@H]1CN(C)S(=O)(=O)c1cccs1 | -0.5 | 45.2* | -2.2 | nt | nt | 0.0
O=C(C[C@H]1C[C@H]2c3cc(NC(=O)Cc4ccncc4)ccc3O[C@H]2[C@@H](CO)O1)NCc1ccc(-c2ccccc2)cc1 | 0.2 | -1.6 | 2.9 | 9.8 | nt | 0.2
COc1cccc(-c2ccc3c(c2)[C@H]2[C@H](CCN2C(=O)c2ccccc2F)[C@H](CO)N3C)c1 | -0.3 | -2.5 | 9.8 | 20.1* | -5.9 | 0.1
CC(C)C#Cc1ccc([C@@H]2[C@@H](C#N)N(C(=O)C3CCC3)[C@@H]2CO)cc1 | -0.1 | -9.9 | 2.8 | 0.5 | -3.1 | 0.1
COc1cccc(S(=O)(=O)N2CC3(CN[C@H](CO)c4[nH]c5cc(OC)ccc5c43)C2)c1 | -0.3 | 1.9 | nt | 4.9 | nt | 0.2
COc1ccc2c3c(n(C)c2c1)[C@@H](CO)N(C(=O)c1cnccn1)CC31CN(C)C1 | -0.1 | 4.9 | nt | -4.1 | nt | 0.0
CCN(CC)S(=O)(=O)c1ccc(N2CCOCC2)c(NC(=O)c2cc(C)cc(C)c2)c1 | nt | nt | 25.2 | nt | 0.6 | 0.0
Oc1c(CN2CCOCC2)ccc2ccccc12 | -0.8 | 12.4 | -2.0 | -2.3 | nt | ?
C[C@@H]1CN([C@@H](C)CO)C(=O)Cc2cc(NC(=O)C3CCCCC3)ccc2O[C@@H]1CN(C)S(=O)(=O)c1cn(C)cn1 | -0.1 | 4.7 | 0.2 | 0.3 | nt | 0.1
CCCC1NC(=O)c2cc3ccccc3cc2-n2c1nc1ccc(F)cc1c2=O (configuration not stated) | 0.0 | 67.2* | nt | nt | 3.0 | 0.0
O=C(C[C@@H]1CC[C@@H](NC(=O)C2CCOCC2)[C@@H](CO)O1)NCC1CC1 | nt | 1.2 | nt | -1.5 | nt | -0.2
C[C@@H]1CN([C@@H](C)CO)C(=O)c2cc(NC(=O)Cn3cnnn3)ccc2O[C@H]1CN(C)Cc1ccc(C(=O)O)cc1 | 0.1 | 1.4 | -9.5 | 8.0 | nt | -1.1
CN(C)CC(=O)N1[C@H](C#N)[C@H](c2ccc(-c3ccc(C(=O)N(C)C)cc3)cc2)[C@H]1CO | -0.2 | 37.5* | 7.5 | 0.6 | 1.8 | -0.1
O=[N+]([O-])c1ccccc1S(=O)(=O)Nc1ccc(S(=O)(=O)N2CCOCC2)cc1 | 0.3 | 31.4* | 0.7 | -3.4 | 5.7 | 0.0
C[C@H](CO)N1C[C@H](C)[C@H](CN(C)S(C)(=O)=O)Oc2cc(-c3cccc(F)c3)ccc2S1(=O)=O | -0.1 | -7.9 | -4.0 | -0.6 | nt | -2.0
O=c1c(Cc2ccc(F)cc2)c(O)ccn1CCc1cnc[nH]1 | 43.4* | 3.2 | -1.3 | 2.9 | -0.6 | 0.1
CN1c2ccc(-c3ccccc3)cc2[C@@H]2[C@@H](CCN2S(=O)(=O)c2ccccc2F)[C@@H]1CO | 0.0 | 68.2* | 5.4 | 4.5 | 5.7 | 0.0
O=S(=O)(c1ccccc1)N1CC2(C1)[C@@H](c1ccccc1)[C@@H](CO)N2CC1CCOCC1 | -0.1 | 2.8 | nt | -2.3 | 1.9 | 0.3
C[C@@H]1CN([C@H](C)CO)C(=O)c2cc(NC(=O)C3CCCCC3)ccc2O[C@@H](C)CCCCO[C@@H]1CN(C)C(=O)c1ccccc1 | -0.2 | 20.0 | -8.0 | 6.2 | nt | 0.1
SMILES | FGF22 binding | DENV2 CPE | ARNT TACC3 PPI | SIRT5 inh | FN deposition inh | Xi reactivation
CCC[N+]1(CC#CC(O)(c2ccccc2)C2CCCCC2)CCCCC1 (configuration not stated) | 0.0 | 2.2 | -6.8 | -5.8 | -2.4 | 0.0
Oc1ccccc1C=NCC(O)c1ccccc1 (configuration not stated) | -0.2 | 76.0* | -1.4 | -4.3 | 0.7 | 0.0
Cc1ccc(S(=O)(=O)NCC(=O)OCC(=O)NCc2ccc(F)cc2)cc1 | 0.4 | -7.5 | -2.8 | 33.7* | -0.5 | 0.0
O=C(NCc1ccc(Cl)cc1)c1ccc2c(=O)n(CC3CCCO3)c(=S)[nH]c2c1 (configuration not stated) | 0.2 | -3.1 | -1.1 | 16.0* | 2.6 | 0.0
Cc1ccc(NC(=O)c2ccc(Br)o2)cc1S(=O)(=O)N(C)C | 43.3* | -4.1 | -4.4 | -0.1 | -1.8 | 0.0
N#C[C@H]1[C@@H](c2ccccc2C2=CCCCC2)[C@H](CO)N1S(=O)(=O)c1cccc(F)c1 | nt | 2.9 | nt | nt | -3.2 | 0.0
Cc1ccc(/C=C/C2=NN(Cc3ccc(Cl)c(Cl)c3)C(=O)CC2)cc1 | nt | nt | 0.1 | nt | nt | nt
CCc1ccc(-c2cc(C)no2)cc1S(=O)(=O)Nc1cc(C)ccn1 | -0.1 | -4.1 | -30.2 | 31.7* | -4.4 | 0.0
O=c1c2c3c(sc2nc(NCCO)n1CCc1ccccc1)CCCCC3 | nt | nt | nt | nt | 2.3 | 0.1
COCC(=O)Nc1ccc2c(c1)C(=O)N(C)C[C@H](OC)[C@@H](C)CN(C(=O)CC1CC1)[C@H](C)CO2 | 0.0 | 8.4 | 3.8 | 2.2 | -0.5 | 0.2
Clc1ccc(SCc2cn3ccccc3n2)cc1 | 0.0 | 2.3 | -3.6 | 58.0* | -3.9 | 0.1
C[C@H](CO)N1C[C@H](C)[C@@H](CN(C)C(=O)Nc2cccc(F)c2)Oc2ncc(C3=CCCCC3)cc2C1=O | -0.3 | 20.4* | 2.4 | 3.5 | -1.4 | -0.2
C[C@@H]1CN([C@@H](C)CO)C(=O)Cc2cc(NC(=O)CCN3CCOCC3)ccc2O[C@@H]1CN(C)Cc1ccc(Cl)c(Cl)c1 | 0.0 | -8.9 | -4.7 | -1.7 | nt | 0.0

Screens from PubChem.
